Reference: ChEMBL document CHEMBL1149289, “Synthesis and antibacterial activity of new poly-S-lysine-porphyrin conjugates” (J Med Chem, 2004)

Assays:
[1] = tested on: Staphylococcus aureus; assay: Logarithmic survival of methicillin-resistant Staphylococcus aureus 110 at 1 uM after 10 mins and irradiated with white light at the fluence rate of 50 mW/cm2 for 30 mins relative to control; format: functional; conditions: light or radiation study
Outline: (§1)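 MRSA 110 grown aerobically at 37 °C on BHA. Stationary-phase cells were taken into BHI, washed twice in PBS and diluted to OD650 ~0.7 (10^8 to 10^9 cells/mL). Suspensions were held with photosensitizer for 10 min in the dark at room temperature, then given white light for 30 min. Cells were serially diluted, plated on BHA and counted after 16–20 h at 37 °C. Survival = cfu ÷ cfu of photosensitizer-free controls.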

[2] = tested on: Staphylococcus aureus; assay: Logarithmic survival of methicillin-resistant Staphylococcus aureus 110 at 2.5 uM after 10 mins and irradiated with white light at the fluence rate of 50 mW/cm2 for 30 mins relative to control; format: functional; conditions: light or radiation study; outline: as §1
[3] = tested on: Staphylococcus aureus; assay: Logarithmic survival of methicillin-resistant Staphylococcus aureus 110 at 10 uM after 10 mins and irradiated with white light at the fluence rate of 50 mW/cm2 for 30 mins relative to control; format: functional; conditions: light or radiation study; outline: as §1
[4] = tested on: Escherichia coli; assay: Logarithmic survival of Escherichia coli O4 at 0.01 uM after 10 mins and irradiated with white light at the fluence rate of 50 mW/cm2 for 30 mins relative to control; format: functional; conditions: O4, light or radiation study
Outline: (§2)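 Strains grown aerobically at 37 °C on brain heart agar; stationary-phase cells washed twice in PBS and adjusted to OD650 ca. 0.7 (10^8 to 10^9 cells/mL). Cells incubated with photosensitizer at various concentrations for 10 min in the dark at room temperature, then irradiated with white light at 50 mW/cm² for 30 min. Survivors counted as cfu on BHA after 16–20 h at 37 °C, expressed relative to no-photosensitizer controls. Dark controls were run without irradiation.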

[5] = tested on: Escherichia coli; assay: Logarithmic survival of Escherichia coli O4 at 0.25 uM after 10 mins and irradiated with white light at the fluence rate of 50 mW/cm2 for 30 mins relative to control; format: functional; conditions: O4, light or radiation study; outline: as §2
[6] = tested on: Escherichia coli; assay: Logarithmic survival of Escherichia coli O4 at 1 uM after 10 mins and irradiated with white light at the fluence rate of 50 mW/cm2 for 30 mins relative to control; format: functional; conditions: O4, light or radiation study; outline: as §2
[7] = tested on: Escherichia coli; assay: Logarithmic survival of Escherichia coli O4 at 2.5 uM after 10 mins and irradiated with white light at the fluence rate of 50 mW/cm2 for 30 mins relative to control; format: functional; conditions: O4, light or radiation study; outline: as §2
[8] = tested on: Escherichia coli; assay: Logarithmic survival of Escherichia coli O4 at 5 uM after 10 mins and irradiated with white light at the fluence rate of 50 mW/cm2 for 30 mins relative to control; format: functional; conditions: O4, light or radiation study; outline: as §2
[9] = tested on: Escherichia coli; assay: Logarithmic survival of Escherichia coli O4 at 10 uM after 10 mins and irradiated with white light at the fluence rate of 50 mW/cm2 for 30 mins relative to control; format: functional; conditions: O4, light or radiation study; outline: as §2
[10] = tested on: Staphylococcus aureus; assay: Logarithmic survival of Staphylococcus aureus ATCC 25923 at 0.1 uM after 10 mins and irradiated with white light at the fluence rate of 50 mW/cm2 for 1 min relative to control; format: functional; conditions: ATCC 25923, light or radiation study
Outline: (§3)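 S. aureus ATCC 25923 or MRSA 110 (PBS-washed, 10^8 to 10^9 cells/mL) were incubated with 0.1 μM photosensitizer for 10 min in the dark at room temperature. They were then irradiated with white light at 50 mW/cm² for varying times up to 30 min. Survival was read as cfu on BHA and divided by cfu of controls without photosensitizer.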

[11] = tested on: Staphylococcus aureus; assay: Logarithmic survival of Staphylococcus aureus ATCC 25923 at 0.1 uM after 10 mins and irradiated with white light at the fluence rate of 50 mW/cm2 for 2.5 mins relative to control; format: functional; conditions: ATCC 25923, light or radiation study; outline: as §3
[12] = tested on: Staphylococcus aureus; assay: Logarithmic survival of Staphylococcus aureus ATCC 25923 at 0.1 uM after 10 mins and irradiated with white light at the fluence rate of 50 mW/cm2 for 20 mins relative to control; format: functional; conditions: ATCC 25923, light or radiation study; outline: as §3
[13] = tested on: Staphylococcus aureus; assay: Logarithmic survival of methicillin-resistant Staphylococcus aureus 110 at 0.1 uM after 10 mins and irradiated with white light at the fluence rate of 50 mW/cm2 relative to control; format: functional; conditions: light or radiation study
[14] = tested on: Staphylococcus aureus; assay: Logarithmic survival of methicillin-resistant Staphylococcus aureus 110 at 0.1 uM after 10 mins and irradiated with white light at the fluence rate of 50 mW/cm2 for 5 mins relative to control; format: functional; conditions: light or radiation study; outline: as §3
[15] = tested on: Staphylococcus aureus; assay: Drug uptake per mg of protein in methicillin-resistant Staphylococcus aureus 110 at 2.5 uM after 10 mins; format: ADME, organism-based; conditions: in vivo
Outline: (§4)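 Bacterial suspensions (10^8 to 10^9 cells/mL in PBS) were incubated with porphyrin for 10 min in the dark at room temperature, then centrifuged. The pellet was digested in 2% aqueous SDS. Porphyrin was quantified by spectrofluorimetry and cell protein by modified Lowry assay (BSA standard). Uptake is given as nmol per mg cell protein.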

[16] = tested on: Staphylococcus aureus; assay: Drug uptake per mg of protein in methicillin-resistant Staphylococcus aureus 110 at 5 uM after 10 mins; format: ADME, organism-based; conditions: in vivo; outline: as §4
[17] = tested on: Escherichia coli; assay: Drug uptake per mg of protein in Escherichia coli O4 at 0.5 uM after 10 mins; format: ADME, organism-based; conditions: in vivo; outline: as §4
[18] = tested on: Escherichia coli; assay: Drug uptake per mg of protein in Escherichia coli O4 at 1 uM after 10 mins; format: ADME, organism-based; conditions: in vivo; outline: as §4
[19] = tested on: Escherichia coli; assay: Drug uptake per mg of protein in Escherichia coli O4 at 2.5 uM after 10 mins; format: ADME, organism-based; conditions: in vivo; outline: as §4
[20] = tested on: Escherichia coli; assay: Drug uptake per mg of protein in Escherichia coli O4 at 10 uM after 10 mins; format: ADME, organism-based; conditions: in vivo; outline: as §4
[21] = tested on: Staphylococcus aureus; assay: Logarithmic survival of Staphylococcus aureus ATCC 25923 at 0.01 uM after 10 mins and irradiated with white light at the fluence rate of 50 mW/cm2 for 30 mins relative to control; format: functional; conditions: ATCC 25923, light or radiation study; outline: as §2
[22] = tested on: Staphylococcus aureus; assay: Logarithmic survival of Staphylococcus aureus ATCC 25923 at 2.5 uM after 10 mins and irradiated with white light at the fluence rate of 50 mW/cm2 for 30 mins relative to control; format: functional; conditions: ATCC 25923, light or radiation study; outline: as §2
[23] = tested on: Staphylococcus aureus; assay: Logarithmic survival of Staphylococcus aureus ATCC 25923 at 10 uM after 10 mins and irradiated with white light at the fluence rate of 50 mW/cm2 for 30 mins relative to control; format: functional; conditions: ATCC 25923, light or radiation study; outline: as §2
[24] = tested on: Staphylococcus aureus; assay: Logarithmic survival of methicillin-resistant Staphylococcus aureus 110 at 0.01 uM after 10 mins and irradiated with white light at the fluence rate of 50 mW/cm2 for 30 mins relative to control; format: functional; conditions: light or radiation study; outline: as §2
[25] = tested on: Staphylococcus aureus; assay: Logarithmic survival of methicillin-resistant Staphylococcus aureus 110 at 0.1 uM after 10 mins and irradiated with white light at the fluence rate of 50 mW/cm2 for 30 mins relative to control; format: functional; conditions: light or radiation study; outline: as §3
[26] = tested on: Staphylococcus aureus; assay: Logarithmic survival of methicillin-resistant Staphylococcus aureus 110 at 0.25 uM after 10 mins and irradiated with white light at the fluence rate of 50 mW/cm2 for 30 mins relative to control; format: functional; conditions: light or radiation study; outline: as §1
[27] = Photostability after irradiation with white light at the fluence rate of 50 mW/cm2 for 1 min; format: ADME; conditions: read-out: Stability
[28] = Photostability after irradiation with white light at the fluence rate of 50 mW/cm2 for 5 mins; format: ADME; conditions: read-out: Stability
[29] = tested on: Escherichia coli; assay: Antibacterial activity against Escherichia coli O4 measured as 4 log decrease in survival; format: functional; outline: as §2
[30] = tested on: Staphylococcus aureus; assay: Drug uptake per mg of protein in Staphylococcus aureus ATCC 25923 at 1 uM after 10 mins; format: ADME, organism-based; conditions: in vivo; outline: as §4
[31] = tested on: Staphylococcus aureus; assay: Drug uptake per mg of protein in Staphylococcus aureus ATCC 25923 at 10 uM after 10 mins; format: ADME, organism-based; conditions: in vivo; outline: as §4
[32] = tested on: Staphylococcus aureus; assay: Drug uptake per mg of protein in methicillin-resistant Staphylococcus aureus 110 at 1 uM after 10 mins; format: ADME, organism-based; conditions: in vivo; outline: as §4

Compound	survival at 1 µM [1]	survival at 2.5 µM [2]	survival at 10 µM [3]	survival at 0.01 µM [4]	survival at 0.25 µM [5]	survival at 1 µM [6]	survival at 2.5 µM [7]	survival at 5 µM [8]	survival at 10 µM [9]	survival at 0.1 µM [10]	survival at 0.1 µM [11]	survival at 0.1 µM [12]	survival at 0.1 µM [13]	survival at 0.1 µM [14]	Drug uptake [15]	Drug uptake [16]	Drug uptake [17]	Drug uptake [18]	Drug uptake [19]	Drug uptake [20]	also measured
C[n+]1ccc(-c2c3nc(c(-c4cc[n+](C)cc4)c4ccc([nH]4)c(-c4cc[n+](C)cc4)c4nc(c(-c5ccc(C(=O)O)cc5)c5ccc2[nH]5)C=C4)C=C3)cc1.[I-].[I-].[I-]	-0.43	-2.13	-2.7	2	1.64	0.68	-0.46	-2.57	-4.36	0.67	0.49	-2.12	1.95	1.87	7.69 nmol/mg	11.8 nmol/mg	1.29 nmol/mg	2.47 nmol/mg	3.47 nmol/mg	6.88 nmol/mg	survival at 0.01 µM [21]: 2; survival at 2.5 µM [22]: -2%; survival at 10 µM [23]: -4.36%; log survival at 0.01 µM [24]: 2 log10 %; survival at 0.1 µM [25]: 1.69%; survival at 0.25 µM [26]: 1.68%; remaining at 1 min [27]: 93%; remaining at 5 min [28]: 83%; Activity [29]: 5 µM; Drug uptake [30]: 3.71 nmol/mg; Drug uptake [31]: 17 nmol/mg; Drug uptake [32]: 5.43 nmol/mg
O=C(O)c1ccc(-c2c3nc(c(-c4ccncc4)c4ccc([nH]4)c(-c4ccncc4)c4nc(c(-c5ccncc5)c5ccc2[nH]5)C=C4)C=C3)cc1 [PORPHIRIN]	-2.27	-3.11	-3.35	2	1.7	1.72	1.65	1.6	-4.06	1.49	0.22	-3	1.89	1.61	47 nmol/mg	143 nmol/mg	4.16 nmol/mg	7.65 nmol/mg	35.3 nmol/mg	163 nmol/mg	survival at 0.01 µM [21]: 2; survival at 2.5 µM [22]: -3.3%; survival at 10 µM [23]: -4.06%; log survival at 0.01 µM [24]: 2 log10 %; survival at 0.1 µM [25]: 0.46%; survival at 0.25 µM [26]: -1.39%; remaining at 1 min [27]: 99%; remaining at 5 min [28]: 96%; Activity [29]: 10 µM; Drug uptake [30]: 7.7 nmol/mg; Drug uptake [31]: 187 nmol/mg; Drug uptake [32]: 15 nmol/mg
